Source: ChEMBL document CHEMBL2375290, “Nonclassical antifolates, part 3: synthesis, biological evaluation and molecular modeling study of some new 2-heteroarylthio-quinazolin-4-ones” (Eur J Med Chem, 2013)
Values after ≈ are worked out from the molar mass of the structure shown.

Experiments:
Micrococcus luteus [1] = assay: Antimicrobial activity against Micrococcus luteus at 100 ug after 24 hrs by agar disc diffusion method; format: functional; conditions: read-out: DIZ
In short: (§1)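 Agar disc diffusion on Müller-Hinton agar. Sterile 8 mm filter-paper discs were moistened with the compound in DMSO. Strains were B. subtilis IFO 3007 and M. luteus IFO 3232. Plates were incubated at 37 °C, and growth-inhibition zone diameters were measured in mm after 24 h. DMSO served as the solvent control.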

Micrococcus luteus [2] = assay: Antimicrobial activity against Micrococcus luteus after 24 hrs by micro-dilution susceptibility method; format: functional
In short: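 MIC by broth microdilution in Müller-Hinton broth against M. luteus IFO 3232, the same strain used in the disc-diffusion primary screen.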

Pseudomonas aeruginosa [3] = assay: Antimicrobial activity against Pseudomonas aeruginosa after 24 hrs by micro-dilution susceptibility method; format: functional
In short: (§2)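 Broth microdilution in Müller-Hinton broth against S. aureus IFO 3060, B. subtilis IFO 3007, E. coli IFO 3301 and P. aeruginosa IFO 3448. These are the same standard strains used in the disc-diffusion primary screen. Compounds were solubilized in DMSO. MIC recorded as the minimal inhibitory concentration.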

Staphylococcus aureus [4] = assay: Antimicrobial activity against Staphylococcus aureus after 24 hrs by micro-dilution susceptibility method; format: functional; in short: as §2
Escherichia coli [5] = assay: Antimicrobial activity against Escherichia coli after 24 hrs by micro-dilution susceptibility method
Escherichia coli [6] = assay: Antimicrobial activity against Escherichia coli at 100 ug after 24 hrs by agar disc diffusion method; format: functional; conditions: read-out: DIZ
Bacillus subtilis [7] = assay: Antimicrobial activity against Bacillus subtilis at 100 ug after 24 hrs by agar disc diffusion method; format: functional; conditions: read-out: DIZ; in short: as §1
Staphylococcus aureus [8] = assay: Antimicrobial activity against Staphylococcus aureus at 100 ug after 24 hrs by agar disc diffusion method; format: functional; conditions: read-out: DIZ
Bacillus subtilis [9] = assay: Antimicrobial activity against Bacillus subtilis after 24 hrs by micro-dilution susceptibility method; format: functional; in short: as §2
Pseudomonas aeruginosa [10] = assay: Antimicrobial activity against Pseudomonas aeruginosa at 100 ug after 24 hrs by agar disc diffusion method; format: functional; conditions: read-out: DIZ
Bacillus subtilis [11] = assay: Antimicrobial activity against Bacillus subtilis at 200 ug after 24 hrs by agar disc diffusion method; format: functional; conditions: read-out: DIZ
Pseudomonas aeruginosa [12] = assay: Antimicrobial activity against Pseudomonas aeruginosa at 200 ug after 24 hrs by agar disc diffusion method; format: functional; conditions: read-out: DIZ
Staphylococcus aureus [13] = assay: Antimicrobial activity against Staphylococcus aureus at 200 ug after 24 hrs by agar disc diffusion method; format: functional; conditions: read-out: DIZ
Dihydrofolate reductase = target: T1, Dihydrofolate reductase (Bos taurus, UniProt P00376); assay: Inhibition of bovine DHFR after 2 mins by spectrophotometry
T1 sequence (P00376 whole entry): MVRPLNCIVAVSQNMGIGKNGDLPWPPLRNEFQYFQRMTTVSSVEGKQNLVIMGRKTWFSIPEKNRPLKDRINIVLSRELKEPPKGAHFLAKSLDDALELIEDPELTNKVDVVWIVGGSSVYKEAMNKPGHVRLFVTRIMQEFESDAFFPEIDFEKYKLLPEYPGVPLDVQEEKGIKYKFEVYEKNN

Micrococcus luteus [14] = assay: Antimicrobial activity against Micrococcus luteus at 200 ug after 24 hrs by agar disc diffusion method; format: functional; conditions: read-out: DIZ
Escherichia coli [15] = assay: Antimicrobial activity against Escherichia coli at 200 ug after 24 hrs by agar disc diffusion method; format: functional; conditions: read-out: DIZ

IC50 (Dihydrofolate reductase) | SMILES | zone of inhibition at 100 µg/disc (Micrococcus luteus [1]) | MIC (Micrococcus luteus [2]) | MIC (Pseudomonas aeruginosa [3]) | MIC (Staphylococcus aureus [4]) | MIC (Escherichia coli [5]) | zone of inhibition at 100 µg/disc (Escherichia coli [6]) | zone of inhibition at 100 µg/disc (Bacillus subtilis [7]) | zone of inhibition at 100 µg/disc (Staphylococcus aureus [8]) | MIC (Bacillus subtilis [9]) | zone of inhibition at 100 µg/disc (Pseudomonas aeruginosa [10]) | zone of inhibition at 200 µg/disc (Bacillus subtilis [11]) | zone of inhibition at 200 µg/disc (Pseudomonas aeruginosa [12]) | zone of inhibition at 200 µg/disc (Staphylococcus aureus [13]) | zone of inhibition at 200 µg/disc (Micrococcus luteus [14]) | zone of inhibition at 200 µg/disc (Escherichia coli [15])
 | CC(=O)NS(=O)(=O)c1ccc(N)cc1 [SULFACETAMIDE] | 18 mm | 2 µg/mL (≈ 9.34 µM) | 2 µg/mL (≈ 9.34 µM) | 2 µg/mL (≈ 9.34 µM) | 1 µg/mL (≈ 4.67 µM) | 28 mm | 22 mm | 20 mm | 2 µg/mL (≈ 9.34 µM) | 25 mm |  |  |  |  | 
4 µM | CCOC(=O)c1nc(N)sc1Sc1nc2ccc(C)cc2c(=O)n1Cc1ccccc1 |  | 4 µg/mL (≈ 8.84 µM) | 4 µg/mL (≈ 8.84 µM) | 2 µg/mL (≈ 4.42 µM) | 2 µg/mL (≈ 4.42 µM) |  |  |  | 2 µg/mL (≈ 4.42 µM) |  | 26 mm | 18 mm | 24 mm | 20 mm | 24 mm
